For orientation: MIC means the lowest concentration found to suppress growth. A low value points to inhibition by little substance.

The results in this text go back to ChEMBL document CHEMBL1137547, “Synthesis and antifungal activities of novel 2-aminotetralin derivatives” (2007).

Common to all, as to format: functional
The subject of one experiment is Aspergillus fumigatus. Kind of experiment: Antifungal activity against Aspergillus fumigatus. In a few lines:
(§1)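 NCCLS broth serial dilution in RPMI 1640 buffered with 0.165 M MOPS. Compounds were dissolved in DMSO and serially diluted in medium. Strains came from ATCC or clinical isolates. The growth MIC for filamentous fungi was read at 7 d, taken as the lowest concentration giving ≥80% turbidity inhibition versus the growth control.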

For experiment [1], the system named is Candida albicans. Kind of experiment: Antifungal activity against Candida albicans after 24 hrs. In short, it runs like this:
(§2)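 Candida yeasts were tested by NCCLS microdilution in RPMI 1640 buffered with 0.165 M MOPS and incubated at 35 °C. Compounds were dissolved in DMSO and serially diluted in medium. Isolates came from ATCC or the clinic. The MIC was read at 24 h as the lowest concentration achieving ≥80% growth inhibition versus the control.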

Another experiment relates to Cryptococcus neoformans. Kind of experiment: Antifungal activity against Cryptococcus neoformans after 72 hrs. In short, it runs like this: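 Cryptococcus neoformans was tested by NCCLS serial dilution in MOPS-buffered (0.165 M) RPMI 1640 at 35 °C. Compounds were dissolved in DMSO and diluted in medium. The MIC was read at 72 h as the lowest concentration giving turbidity inhibition of ≥80% relative to the growth control.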

The test system of a further experiment is Trichophyton rubrum. Kind of experiment: Antifungal activity against Trichophyton rubrum. In a few lines:
(§3)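 Dermatophytes were tested by NCCLS serial dilution in RPMI 1640 with 0.165 M MOPS and incubated at 28 °C. Compounds were dissolved in DMSO and diluted in medium. Strains came from ATCC or clinical isolates. The MIC was read at 7 d as the lowest concentration reducing turbidity by ≥80% relative to the drug-free control.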

The next experiment relates to Microsporum. As to the kind of experiment: Antifungal activity against Microsporum gypseum. In short, it runs like this:
as §3

In another experiment the test system is Candida parapsilosis. Kind of experiment: Antifungal activity against Candida parapsilosis after 24 hrs. Particulars: Lodderomyces parapsilosis. In a few lines:
as §2

Another experiment concerns Fonsecaea compacta. Kind of experiment: Antifungal activity against Fonsecaea compacta. In short, it runs like this: as §1
Experiment [2] concerns Candida albicans. Kind of experiment: Antifungal activity against fluconazole-resistant Candida albicans 0511655 after 24 hrs. In a few lines:
(§4)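 Broth serial dilution MIC per NCCLS in 96-well format; medium RPMI 1640 buffered with 0.165 M MOPS; compounds dissolved in DMSO and serially diluted in medium; clinical C. albicans isolates incubated at 35 °C, read at 24 h; MIC = lowest concentration giving turbidity […] inhibition relative to growth control; fluconazole and I-6 as control drugs.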

For experiment [3], the system named is Candida albicans. As to the kind of experiment: Antifungal activity against fluconazole-resistant Candida albicans 01010 after 24 hrs. In a few lines: as §4
Experiment [4] deals with Candida albicans. Kind of experiment: Antifungal activity against fluconazole-resistant Candida albicans 25 after 24 hrs. In a few lines:
as §4

The test system of experiment [5] is Candida albicans. As to the kind of experiment: Antifungal activity against fluconazole-resistant Candida albicans 18 after 24 hrs. In a few lines:
as §4

Values after ≈ are worked out from the molar mass of the structure shown.

With `CCCCCCCCCCCCCCNC1CCc2cccc(OC)c2C1` (configuration not stated), the MIC against Aspergillus fumigatus is > 64 µM; with Candida albicans [1], 4 µM (≈ 1.49 µg/mL); against Cryptococcus neoformans, 32 µM (≈ 12 µg/mL); in the experiment with Trichophyton rubrum, 0.5 µM (≈ 0.187 µg/mL); with Microsporum, 2 µM (≈ 0.747 µg/mL); against Candida parapsilosis it was 16 µM (≈ 5.98 µg/mL). The same molecule had an MIC against Fonsecaea compacta of 32 µM (≈ 12 µg/mL).
With `COc1cccc2c1CC(Nc1ccccc1)CC2` (configuration not stated), the MIC was > 64 µM in the experiment with Aspergillus fumigatus; > 64 µM in the experiment on Candida albicans [1]; > 64 µM against Cryptococcus neoformans; 4 µM (≈ 1.01 µg/mL) against Trichophyton rubrum; 32 µM (≈ 8.11 µg/mL) with Microsporum; > 64 µM in the experiment with Candida parapsilosis. Moreover, the MIC in the experiment with Fonsecaea compacta was > 64 µM.
For `CCCCCCCCCCCCCCNC1CCc2c(O)cccc2C1` (configuration not stated), the MIC against Aspergillus fumigatus is > 64 µM; against Candida albicans [1], 8 µM (≈ 2.88 µg/mL); in the experiment with Cryptococcus neoformans it was 8 µM (≈ 2.88 µg/mL); against Trichophyton rubrum, 0.5 µM (≈ 0.18 µg/mL); in the experiment with Microsporum, 4 µM (≈ 1.44 µg/mL); against Candida parapsilosis, > 64 µM. For the same molecule, the MIC against Fonsecaea compacta is > 64 µM.
For the molecule `CCCCCCCCCCCCCCNC1CCc2cc(O)ccc2C1` (configuration not stated), the MIC with Aspergillus fumigatus is > 64 µM; in the experiment on Candida albicans [1] it was 2 µM (≈ 0.719 µg/mL); against Cryptococcus neoformans, > 4 µM; in the experiment on Trichophyton rubrum it was 0.5 µM (≈ 0.18 µg/mL); in the experiment on Microsporum, 2 µM (≈ 0.719 µg/mL); against Candida parapsilosis, 32 µM (≈ 11.5 µg/mL). Further, in the experiment on Fonsecaea compacta, the minimum inhibitory concentration (MIC) was > 64 µM.
As to `Oc1ccc2c(c1)CC(Nc1ccccc1)CC2` (configuration not stated), the MIC with Aspergillus fumigatus is > 64 µM; in the experiment with Candida albicans [1], 32 µM (≈ 7.66 µg/mL); against Cryptococcus neoformans it was 16 µM (≈ 3.83 µg/mL); with Trichophyton rubrum, 8 µM (≈ 1.91 µg/mL); against Microsporum it was 16 µM (≈ 3.83 µg/mL); with Candida parapsilosis, > 64 µM. In the experiment on Fonsecaea compacta, this molecule came in with an MIC of 32 µM (≈ 7.66 µg/mL).
Regarding `COc1ccc2c(c1)CCC(NCc1ccccc1)C2` (configuration not stated), the minimum inhibitory concentration (MIC) against Aspergillus fumigatus is > 64 µM; in the experiment with Candida albicans [1] it was 30 µM (≈ 8.02 µg/mL); with Cryptococcus neoformans, > 64 µM; with Trichophyton rubrum, 16 µM (≈ 4.28 µg/mL); in the experiment on Microsporum, > 64 µM; against Candida parapsilosis it was > 64 µM. For the same molecule, in the experiment on Fonsecaea compacta, the MIC was > 64 µM.
With `CCCCCCCCCCCCCCNC1CCc2ccc(O)cc2C1` (configuration not stated), the minimal inhibitory concentration (MIC) against Aspergillus fumigatus is > 64 µM; in the experiment with Candida albicans [1], 4 µM (≈ 1.44 µg/mL); with Cryptococcus neoformans it was 8 µM (≈ 2.88 µg/mL); in the experiment with Trichophyton rubrum it was 0.5 µM (≈ 0.18 µg/mL); in the experiment on Microsporum it was 4 µM (≈ 1.44 µg/mL); against Candida parapsilosis, 4 µM (≈ 1.44 µg/mL). For the same molecule, the minimum inhibitory concentration (MIC) in the experiment with Fonsecaea compacta was determined as 8 µM (≈ 2.88 µg/mL).
Regarding `CCCCCCCCCCCCCCNC1CCc2cc(OC)ccc2C1` (configuration not stated), the MIC against Aspergillus fumigatus was > 64 µM; against Candida albicans [1], 32 µM (≈ 12 µg/mL); in the experiment on Cryptococcus neoformans, 64 µM (≈ 23.9 µg/mL); in the experiment on Trichophyton rubrum it was 16 µM (≈ 5.98 µg/mL); against Microsporum it was > 64 µM; against Candida parapsilosis, > 64 µM. The MIC in the experiment on Fonsecaea compacta was > 64 µM.
With `Oc1ccc2c(c1)CCC(Nc1ccccc1)C2` (configuration not stated), the minimum inhibitory concentration (MIC) in the experiment with Aspergillus fumigatus is > 64 µM; in the experiment on Candida albicans [1], 64 µM (≈ 15.3 µg/mL); against Cryptococcus neoformans, 64 µM (≈ 15.3 µg/mL); against Trichophyton rubrum it was 8 µM (≈ 1.91 µg/mL); in the experiment on Microsporum, 32 µM (≈ 7.66 µg/mL); with Candida parapsilosis, 64 µM (≈ 15.3 µg/mL). Also, it took 64 µM (≈ 15.3 µg/mL) to inhibit growth with Fonsecaea compacta (MIC).
On to `CCCCCCCCCCCCCCCCCCNC1CCc2cccc(O)c2C1` (configuration not stated), for which the MIC was > 64 µM in the experiment on Aspergillus fumigatus; > 64 µM with Candida albicans [1]; > 64 µM against Cryptococcus neoformans; 2 µM (≈ 0.831 µg/mL) against Trichophyton rubrum; > 64 µM in the experiment with Microsporum; > 64 µM against Candida parapsilosis. This molecule gave a minimal inhibitory concentration (MIC) against Fonsecaea compacta of 64 µM (≈ 26.6 µg/mL).
As for `CCCCCCCCCCCCCCNC1CCc2cccc(O)c2C1` (configuration not stated), the MIC was 16 µM (≈ 5.75 µg/mL) with Aspergillus fumigatus; 16 µM (≈ 5.75 µg/mL) in the experiment on Candida albicans [1]; 32 µM (≈ 11.5 µg/mL) with Cryptococcus neoformans; 0.125 µM (≈ 0.0449 µg/mL) with Trichophyton rubrum; 4 µM (≈ 1.44 µg/mL) in the experiment on Microsporum; 64 µM (≈ 23 µg/mL) against Candida parapsilosis. 16 µM (≈ 5.75 µg/mL) was the least that counted as inhibitory in the experiment on Fonsecaea compacta (MIC).
For `COc1cccc2c1CCC(NCc1ccccc1)C2` (configuration not stated), the MIC is > 64 µM against Aspergillus fumigatus; 32 µM (≈ 8.56 µg/mL) in the experiment with Candida albicans [1]; 64 µM (≈ 17.1 µg/mL) in the experiment on Cryptococcus neoformans; 16 µM (≈ 4.28 µg/mL) in the experiment on Trichophyton rubrum; 64 µM (≈ 17.1 µg/mL) against Microsporum; > 64 µM with Candida parapsilosis. This molecule returned an MIC in the experiment with Fonsecaea compacta of 32 µM (≈ 8.56 µg/mL).
With `C[C@@H]1[C@H](O)[C@@H](C)/C=C/C=C/C=C/C=C/C=C/C=C/C=C/[C@H](O[C@@H]2O[C@H](C)[C@@H](O)[C@H](N)[C@@H]2O)C[C@@H]2O[C@](O)(C[C@@H](O)C[C@@H](O)[C@H](O)CC[C@@H](O)C[C@@H](O)CC(=O)O[C@H]1C)C[C@H](O)[C@H]2C(=O)O` [AMPHOTERICIN B], the MIC amounted to 0.25 µM (≈ 0.231 µg/mL) against Candida albicans [2], 0.64 µM (≈ 0.591 µg/mL) against Candida albicans [3], 0.5 µM (≈ 0.462 µg/mL) against Candida albicans [4] and 2 µM (≈ 1.85 µg/mL) in the experiment on Candida albicans [5].
On the same counts, the results for `CCC(C)n1ncn(-c2ccc(N3CCN(c4ccc(OCC5COC(Cn6cncn6)(c6ccc(Cl)cc6Cl)O5)cc4)CC3)cc2)c1=O` (configuration not stated) [ITRACONAZOLE] are 64 µM (≈ 45.2 µg/mL), > 64 µM, > 64 µM and > 64 µM.
